Source: ChEMBL document CHEMBL1157626, “A concise synthesis of 1,4-dihydro-[1,4]diazepine-5,7-dione, a novel 7-TM receptor ligand core structure with melanocortin receptor agonist activity” (Bioorg Med Chem, 2010)

Assays:
Type in all cases: functional, cell-based
Melanocortin receptor 4 [1] = molecular target: T1, Melanocortin receptor 4 (Homo sapiens, UniProt P32245); experiment: Agonist activity at human MC4R expressed in CHO cells after 4 hrs by luciferase reporter gene assay
How it was run: (§1)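 CHO-6xCRE-luc+ cells expressing the human receptor, plated at 4000 cells/well in DMEM/F12 with 10% FBS 48 h before assay. Switched to serum-free medium 16 h before compound addition, then incubated 4 h at 37 °C. Luciferase read after 10 min dark adaptation. Activity expressed as % of fold stimulation by 1 × 10^-7 M NDP-aMSH (duplicate control wells).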

[2] = molecular target: T2, Melanocyte-stimulating hormone receptor (Homo sapiens, UniProt Q01726); experiment: Agonist activity at human MC1R expressed in CHO cells after 4 hrs by luciferase reporter gene assay; how it was run: as §1
Target sequence in this assay (Q01726 whole entry): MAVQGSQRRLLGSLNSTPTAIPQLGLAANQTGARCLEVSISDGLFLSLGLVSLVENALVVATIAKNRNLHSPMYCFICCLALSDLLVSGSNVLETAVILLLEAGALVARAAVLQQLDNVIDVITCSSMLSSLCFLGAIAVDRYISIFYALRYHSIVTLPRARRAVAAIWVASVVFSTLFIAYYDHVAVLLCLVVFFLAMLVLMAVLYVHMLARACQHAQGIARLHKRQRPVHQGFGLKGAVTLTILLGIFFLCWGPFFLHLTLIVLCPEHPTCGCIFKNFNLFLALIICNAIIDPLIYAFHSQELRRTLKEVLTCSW

[3] = molecular target: T2, Melanocyte-stimulating hormone receptor; experiment: Agonist activity at human MC1R expressed in CHO cells at 10 uM after 4 hrs by luciferase reporter gene assay relative to alpha-melanocyte stimulating hormone; how it was run: as §1
Target sequence in this assay (Q01726 whole entry, looked up): as the sequence (Q01726 whole entry) above

Melanocortin receptor 4 [4] = molecular target: T1, Melanocortin receptor 4; experiment: Agonist activity at human MC4R expressed in CHO cells at 10 uM after 4 hrs by luciferase reporter gene assay relative to alpha-melanocyte stimulating hormone; how it was run: as §1
Melanocortin receptor 4 [5] = molecular target: T1, Melanocortin receptor 4; experiment: Agonist activity at human MC4R expressed in CHO cells after 4 hrs by luciferase reporter gene assay relative to alpha-melanocyte stimulating hormone; how it was run: as §1
[6] = molecular target: T2, Melanocyte-stimulating hormone receptor; experiment: Agonist activity at human MC1R expressed in CHO cells after 4 hrs by luciferase reporter gene assay relative to alpha-melanocyte stimulating hormone; set-up: concentration or dose not given beside the values; how it was run: as §1
Target sequence in this assay (Q01726 whole entry, looked up): as the sequence (Q01726 whole entry) above

T1 sequence (P32245 whole entry): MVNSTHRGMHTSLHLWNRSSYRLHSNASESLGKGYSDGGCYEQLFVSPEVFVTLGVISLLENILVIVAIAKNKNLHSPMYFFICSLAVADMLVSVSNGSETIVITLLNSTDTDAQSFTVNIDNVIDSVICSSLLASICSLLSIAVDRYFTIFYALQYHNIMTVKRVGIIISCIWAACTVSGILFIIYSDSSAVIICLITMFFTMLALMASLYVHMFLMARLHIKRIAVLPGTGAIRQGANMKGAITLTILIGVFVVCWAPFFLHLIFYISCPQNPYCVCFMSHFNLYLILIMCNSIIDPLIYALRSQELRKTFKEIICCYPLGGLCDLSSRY

Compound	EC50 (Melanocortin receptor 4 [1]; read-out: EC50) [nM]	EC50 ([2]; read-out: EC50) [nM]	Efficacy [3] [%]	Efficacy (Melanocortin receptor 4 [4]) [%]	EC50 (Melanocortin receptor 4 [1]; read-out: pEC50 (converted)) [nM]	EC50 ([2]; read-out: pEC50 (converted)) [nM]	Activity (Melanocortin receptor 4 [5])	Activity [6] [%]
CC(C)N(C(=O)CN1C=CN(c2ccccc2)C(=O)[C@@H](Cc2n[nH]c3cc(F)ccc23)C1=O)c1ccccc1	> 30000	> 30000	2	0	–	–	–	–
O=C1[C@H](Cc2n[nH]c3ccccc23)C(=O)N(c2ccccc2)C=CN1CC(=O)N1CCCCc2ccccc21	–	–	–	–	794	61.7	20	76
CC(C)N(C(=O)CN1C=CN(c2ccccc2)C(=O)[C@H](Cc2n[nH]c3cc(F)ccc23)C1=O)c1ccccc1	–	–	–	–	1260	35.5	23	79
COc1ccc(N(C(=O)CN2C=CN(c3ccccc3)C(=O)[C@@H](Cc3n[nH]c4ccccc34)C2=O)C(C)C)cc1	> 30000	–	–	14	–	1550	–	–
CC(C)N(C(=O)CN1C=CN(c2ccccc2)C(=O)[C@@H](Cc2n[nH]c3ccccc23)C1=O)c1ccccc1	> 30000	> 30000	9	3	–	–	–	–
CC(C)N(C(=O)CN1C=CN(c2ccccc2)C(=O)[C@H](Cc2n[nH]c3ccccc23)C1=O)c1ccccc1	–	–	–	–	1070	295	26	54
O=C1[C@@H](Cc2n[nH]c3ccccc23)C(=O)N(c2ccccc2)C=CN1CC(=O)N1CCCCc2ccccc21	–	–	–	–	100	1.58	27	86
COc1ccc(N(C(=O)CN2C=CN(c3ccccc3)C(=O)C(Cc3n[nH]c4cc(F)ccc34)C2=O)C(C)C)cc1 (racemic)	–	–	–	–	355	–	39	83
COc1ccc(N(C(=O)CN2C=CN(c3cccnc3)C(=O)C(Cc3n[nH]c4cc(F)ccc34)C2=O)C(C)C)cc1 (racemic)	–	–	–	–	661	12.6	31	65
COC1(Cc2n[nH]c3ccccc23)C(=O)N(CC(=O)N(c2ccc(F)cc2)C(C)C)C=CN(c2ccccc2)C1=O (racemic)	–	–	–	–	44.7	2950	52	33
COc1ccc(N(C(=O)CN2C=CN(c3ccccc3)C(=O)C(Cc3cc[nH]n3)(Cc3n[nH]c4ccccc34)C2=O)C(C)C)cc1 (racemic)	–	–	–	–	1050	398	16	30
COc1ccc(N(C(=O)CN2C=CN(Cc3ccccc3)C(=O)C(Cc3n[nH]c4ccccc34)C2=O)C(C)C)cc1 (racemic)	> 30000	–	–	6	–	794	–	59
CC(C)N(C(=O)CN1C=CN(c2ccccc2)C(=O)C(Cc2n[nH]c3ccccc23)C1=O)c1ccc(OC(F)(F)F)cc1 (racemic)	–	–	–	–	151	–	78	91
COc1ccc(N(C(=O)CN2C=CN(c3ccccc3)C(=O)C(Cc3n[nH]c4ccccc34)(OC)C2=O)C(C)C)cc1 (racemic)	–	–	–	–	166	1380	74	58
COc1ccc(N(C(=O)CN2C=CN(c3ccccc3)C(=O)C(Cc3nn(C)c4ccccc34)C2=O)C(C)C)cc1 (racemic)	> 30000	> 30000	6	5	–	–	–	–
CCn1nc(CC2C(=O)N(CC(=O)N(c3ccc(OC)cc3)C(C)C)C=CN(c3ccccc3)C2=O)c2ccccc21 (racemic)	> 30000	> 30000	2	5	–	–	–	–
O=C(CN1C=CN(c2ccccc2)C(=O)C(Cc2n[nH]c3ccccc23)C1=O)CP(=O)(Oc1ccccc1)Oc1ccccc1 (racemic)	> 30000	> 30000	1	5	–	–	–	–

Compound	EC50 (Melanocortin receptor 4 [1]; read-out: EC50) [nM]	EC50 ([2]; read-out: EC50) [nM]	Efficacy [3] [%]	Efficacy (Melanocortin receptor 4 [4]) [%]	EC50 (Melanocortin receptor 4 [1]; read-out: pEC50 (converted)) [nM]	EC50 ([2]; read-out: pEC50 (converted)) [nM]	Activity (Melanocortin receptor 4 [5])	Activity [6] [%]
CC(C)N(C(=O)CN1C=CN(c2ccccc2)C(=O)C(Cc2n[nH]c3ccccc23)C1=O)c1ccc(N2CCOCC2)cc1 (racemic)	> 30000	–	–	3	–	832	–	22
CC(C)N(C(=O)CN1C=CN(C)C(=O)C(Cc2n[nH]c3cc(F)ccc23)C1=O)c1ccc(F)cc1 (racemic)	> 30000	–	–	5	–	3720	–	62
CC(C)N(C(=O)CN1C=CN(c2ccccc2)C(=O)C(Cc2n[nH]c3cc(F)ccc23)C1=O)c1ccccc1 (racemic)	–	–	–	–	537	186	19	51
O=C(CN1C=CN(c2ccccc2)C(=O)C(Cc2n[nH]c3ccccc23)C1=O)CP(=O)(O)Oc1ccccc1 (racemic)	> 30000	> 30000	3	4	–	–	–	–
CC(C)N(C(=O)CN1C=CN(c2ccccc2)C(=O)C(Cc2n[nH]c3ccccc23)C1=O)c1ccc(F)cc1 (racemic)	–	–	–	–	282	–	22	54
CC(C)N(C(=O)CN1C=CN(c2ccccc2)C(=O)C(Cc2n[nH]c3cc(F)ccc23)C1=O)c1ccc(F)cc1 (racemic)	–	–	–	–	178	–	19	53
COc1ccc(N(C(=O)CN2C=CN(C3CCCCC3)C(=O)C(Cc3ccccc3)C2=O)C(C)C)cc1 (racemic)	> 30000	> 30000	0	0	–	–	–	–
O=C1C(Cc2n[nH]c3ccccc23)C(=O)N(c2ccccc2)C=CN1CC(=O)N1CCCCc2ccccc21 (racemic)	–	–	–	–	324	–	17	61
CC(C)N(C(=O)CN1C=CN(c2ccccc2)C(=O)C(Cc2n[nH]c3ccccc23)C1=O)c1ccccc1 (racemic)	–	–	–	–	3240	708	22	42
COc1ccc(N(C(=O)CN2C=CN(c3cccnc3)C(=O)C(Cc3n[nH]c4ccccc34)C2=O)C(C)C)cc1 (racemic)	–	–	–	–	2880	178	31	60
COc1ccc(N(C(=O)CN2C=CN(C3CCCCC3)C(=O)C(Cc3n[nH]c4ccccc34)C2=O)C(C)C)cc1 (racemic)	> 30000	> 30000	25	19	–	–	–	–
CC(C)N(C(=O)CN1C=CN(c2ccccc2)C(=O)C(Cc2n[nH]c3ccccc23)C1=O)c1ccc(O)cc1 (racemic) [listing 1 of 2 here]	–	–	–	–	1000	550	–	–
CC(C)N(C(=O)CN1C=CN(c2ccccc2)C(=O)C(Cc2n[nH]c3ccccc23)C1=O)c1ccc(O)cc1 (racemic) [listing 2 of 2 here]	–	–	–	–	–	–	30	54
CC(C)N(C(=O)CN1C=CN(c2ccccc2)C(=O)C(Cc2n[nH]c3ccccc23)C1=O)c1ccc(O)cc1 (single isomer, unassigned; form 1) [listing 1 of 2 here]	–	–	–	–	1000	–	–	–
CC(C)N(C(=O)CN1C=CN(c2ccccc2)C(=O)C(Cc2n[nH]c3ccccc23)C1=O)c1ccc(O)cc1 (single isomer, unassigned; form 1) [listing 2 of 2 here]	–	–	–	–	–	–	44	79
CC(C)N(C(=O)CN1C=CN(c2ccccc2)C(=O)C(Cc2n[nH]c3ccccc23)C1=O)c1ccc(O)cc1 (single isomer, unassigned; form 2) [listing 1 of 2 here]	> 30000	–	–	–	–	52.5	–	–
CC(C)N(C(=O)CN1C=CN(c2ccccc2)C(=O)C(Cc2n[nH]c3ccccc23)C1=O)c1ccc(O)cc1 (single isomer, unassigned; form 2) [listing 2 of 2 here]	–	–	–	5	–	–	–	16
